Results of several laboratories.
Target: Protein-tyrosine kinase 6 (PTK6, Homo sapiens, UniProt Q13882)

`CN([C@@H]1CCc2c(CC(=O)O)c3cc(S(C)(=O)=O)ccc3n2C1)S(=O)(=O)c1ccc(F)cc1` gave a remaining binding of 92% (cell-free assay; competition with immobilised ligand; 1 µM).
`c1cncc(-c2cccc(Nc3nccc(NC4CCCCC4)n3)c2)c1` has a remaining binding of 80% (binding; competition with immobilised ligand; 10 µM).
With `CNC(=O)[C@@H]1CC[C@@H](n2c(-c3ccc4cnccc4c3)nc3ccc(C(=O)NCc4cccc(C(N)=O)c4)cc32)C1` the remaining binding was 100% (binding; competition with immobilised ligand; 1 µM).
`COc1ncc2cc3ccccc3nc2c1C#N` has a remaining binding of 100% (cell-free assay; competition with immobilised ligand; 5 µM).
With `Cc1cnn2ncc(-c3ccnc(N(C)C)n3)c2c1` the remaining binding was 100% (binding; 1 µM).
`Cc1cnc(Nc2ccc(C(=O)N3CCC(N4CCCC4)CC3)cc2)nc1-c1cc2ccccc2s1` gave a remaining binding of 26% (binding; competition with immobilised ligand; 1 µM).
The remaining binding of `C[C@H]1CCN(c2nccc(-c3cnn4ncccc34)n2)C1` is reported as 100% (binding; 1 µM).
The remaining binding of `CCN1CCN(Cc2ccc(C(=O)Nc3ccc(C)c(Oc4ccc5c(c4)CC(=O)N5)c3)cc2C(F)(F)F)CC1` is reported as 100% (binding; competition with immobilised ligand; 1 µM).
`O=C(Nc1c[nH]nc1C(=O)NC1CCNCC1)c1cc(F)cc(F)c1` has a remaining binding of 100% (binding; competition with immobilised ligand; 1 µM).
For `CS(=O)(=O)NCC[C@H](NC(=O)c1cncc2c1cnn2-c1ccc(F)cc1)c1ccnc(S(C)(=O)=O)c1`, the remaining binding was 96% (cell-free assay; competition with immobilised ligand; 1 µM).
With `COc1ccnn2ncc(-c3ccnc(N(C)C)n3)c12` the remaining binding was 100% (binding; 1 µM).
The remaining binding of `O=C(NCCCN1CCOCC1)c1ccc(Nc2ncc(Cl)c(-c3ccc(Cl)s3)n2)cc1` is reported as 100% (binding; competition with immobilised ligand; 1 µM).
The remaining binding of `CCc1ccccc1C(=O)Nc1n[nH]c2c(C)c(F)c(C3C(C#N)=C(C)N(C)C(C)=C3C#N)cc12` is reported as 100% (cell-free assay; competition with immobilised ligand; 1 µM).
With `CN(C)c1nccc(-c2cnn3ncccc23)n1` the remaining binding was 100% (binding; 1 µM).
The remaining binding of `Cc1c(NC(=O)c2cc(C(N)=O)nc3cc(F)ccc23)c(C(F)(F)F)nn1Cc1ccc(C#N)cc1` is reported as 100% (cell-free assay; competition with immobilised ligand; 1 µM).
For `CC1CCCN1c1nccc(-c2cnn3ncccc23)n1` (centres unmarked), the remaining binding was 89% (binding; 1 µM).
With `O=C1NC(c2ccccn2)Sc2ccccc21` (centres unmarked) the remaining binding was 100% (cell-free assay; competition with immobilised ligand; 1 µM).
The remaining binding of `CN(CCCC(F)(F)F)c1nccc(-c2cnn3ncccc23)n1` is reported as 97% (binding; 1 µM).
`CCC(=O)N[C@@H]1CC[C@H](C(=O)N(C)c2ccc(-c3nc4ccccc4o3)cc2)C1` has a remaining binding of 90% (cell-free assay; competition with immobilised ligand; 1 µM).
`COc1cnc(Nc2cccc(S(N)(=O)=O)c2)nc1N1CCN(c2ccccc2)CC1` gave a remaining binding of 100% (binding; competition with immobilised ligand; 1 µM).
